Laboratory results reported in PubChem BioAssay.
Calls of active or inactive are those of the source.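 How the source made its calls, unless noted: active means fluorescence slope after compound addition differing from the mean of all tested samples at 99.7% confidence, mostly higher but some lower; inactive means the rest.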

Columns and labels:
[1] = inhibitors of TNFa-induced NFkB p65 translocation, primary screen, imaging, HUVEC, MLSMR starter and 10KST1 sets (AID 438;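 active means inhibition above 20% together with a positive visual image hit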;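 further: compound added about 3h40 before a 20 min TNFalpha stimulation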;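 on inhibition: signal is the nuclear over cytoplasmic p65 intensity ratio per well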); settings: HUVEC TNFa-induced p65 nuclear translocation; cell count: measured here: nuclei count (cytotoxicity indicator), at 2.08 µM; inhibition: at 2 µM, stronger effect = higher value, 0% TNFa-plus-vehicle, 100% no-TNFa wells
[2] = endothelial E-selectin expression blockers – imaging, HUVEC, immunofluorescence, MLSMR starter and 10KST1 sets, primary screen (AID 487;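 active means visually confirmed hit in the image check and inhibition above 20%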;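 on inhibition: signal is fraction of cell area covered by stained E-selectin grains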;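 on nuclei count: 100% = median nuclei count of all wells on the same plate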); settings: HUVEC TNFalpha-induced E-selectin immunofluorescence imaging, at 2 µM; inhibition: stronger effect = higher value; nuclei count: measured here: cell number, toxicity
[3] = Primary imaging screen for DUSP6 inhibitors that restore phospho-Erk in transfected HeLa cells, chemical complementation (AID 609;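 active means compounds giving at least 50% inhibition in the cell-based MKP-3 phosphatase rescue imaging test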;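 on inhibition: phospho-Erk level distribution per well compared with pooled transfected vehicle control wells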); settings: HeLa MKP-3 transfected, phospho-Erk imaging KS statistic, at 10 µM, cells stimulated with TPA for 15 min
[4] = molecular target: Dual specificity protein phosphatase 6 (Homo sapiens) (UniProt Q16828); experiment: as above; settings: HeLa MKP-3 transfected, phospho-Erk imaging KS statistic; at 10 µM; stronger effect = higher value; cells stimulated with TPA for 15 min
Dual specificity protein phosphatase 6 (Homo sapiens), sequence (Q16828 whole entry, looked up): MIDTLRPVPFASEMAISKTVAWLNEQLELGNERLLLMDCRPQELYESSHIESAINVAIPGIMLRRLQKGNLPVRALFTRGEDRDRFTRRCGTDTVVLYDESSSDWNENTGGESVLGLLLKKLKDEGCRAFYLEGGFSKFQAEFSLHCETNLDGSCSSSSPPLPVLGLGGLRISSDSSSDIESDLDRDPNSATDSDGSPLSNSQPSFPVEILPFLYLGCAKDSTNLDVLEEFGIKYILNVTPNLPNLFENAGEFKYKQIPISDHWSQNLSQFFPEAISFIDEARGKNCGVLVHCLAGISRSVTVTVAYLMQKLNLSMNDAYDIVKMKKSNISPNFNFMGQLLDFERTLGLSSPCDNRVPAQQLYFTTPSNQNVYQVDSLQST

[5] = molecular target: Voltage-gated potassium channel subunit beta-2 (Rattus norvegicus) (UniProt P62483); experiment: inhibitors of rat Kvbeta2 reductase activity – biochemical, NADPH fluorescence, primary screen (AID 622;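 active means fluorescence slope higher than the sample average by over 3 SD, cut at about -0.22 in these data, passing the limit was not always enough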;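 further: slope of raw intensity against log time taken from 70 to 1610 s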); settings: recombinant KvBeta, 4-cyanobenzaldehyde reduction, at 10 µM, stronger effect = higher value
Voltage-gated potassium channel subunit beta-2 (Rattus norvegicus), sequence (P62483 whole entry, looked up): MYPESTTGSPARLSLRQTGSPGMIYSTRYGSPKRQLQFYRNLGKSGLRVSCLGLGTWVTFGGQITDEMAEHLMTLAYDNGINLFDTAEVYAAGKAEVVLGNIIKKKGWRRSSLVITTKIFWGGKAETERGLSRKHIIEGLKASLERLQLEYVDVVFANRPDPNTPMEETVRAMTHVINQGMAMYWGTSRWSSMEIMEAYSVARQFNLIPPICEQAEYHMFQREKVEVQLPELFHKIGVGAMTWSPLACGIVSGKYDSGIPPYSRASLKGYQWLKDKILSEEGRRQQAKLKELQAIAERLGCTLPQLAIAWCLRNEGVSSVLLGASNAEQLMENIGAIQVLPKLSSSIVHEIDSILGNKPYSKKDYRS

[6] = molecular target: Voltage-gated potassium channel subunit beta-2 (Rattus norvegicus) (UniProt P62483); experiment: enhancers of rat Kvbeta2 NADPH turnover – biochemical, NADPH fluorescence, primary screen (AID 623;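 active means NADPH fluorescence slope more negative than the mean of all samples by about 3 SD, 99.7% confidence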;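 further: fluorescence intensity change per second fitted from 20 to 320 s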); settings: Recombinant KvBeta, NADPH fluorescence decrease slope, 10 min; at 10 µM; stronger effect = lower value
[7] = molecular target: Muscarinic acetylcholine receptor M4 (Homo sapiens) (UniProt P08173); experiment: M4-linked GIRK flux change, two-sided – cell-based, HEK293 M4/GIRK, thallium flux, BTC-AM, M4 allosteric agonist project, primary screen (AID 625); settings: at 10 µM, actives lie on both sides;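 further: thallium influx through GIRK channels coupled to M4 in HEK293 cells with BTC-AM dye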
Muscarinic acetylcholine receptor M4 (Homo sapiens), sequence (P08173 whole entry, looked up): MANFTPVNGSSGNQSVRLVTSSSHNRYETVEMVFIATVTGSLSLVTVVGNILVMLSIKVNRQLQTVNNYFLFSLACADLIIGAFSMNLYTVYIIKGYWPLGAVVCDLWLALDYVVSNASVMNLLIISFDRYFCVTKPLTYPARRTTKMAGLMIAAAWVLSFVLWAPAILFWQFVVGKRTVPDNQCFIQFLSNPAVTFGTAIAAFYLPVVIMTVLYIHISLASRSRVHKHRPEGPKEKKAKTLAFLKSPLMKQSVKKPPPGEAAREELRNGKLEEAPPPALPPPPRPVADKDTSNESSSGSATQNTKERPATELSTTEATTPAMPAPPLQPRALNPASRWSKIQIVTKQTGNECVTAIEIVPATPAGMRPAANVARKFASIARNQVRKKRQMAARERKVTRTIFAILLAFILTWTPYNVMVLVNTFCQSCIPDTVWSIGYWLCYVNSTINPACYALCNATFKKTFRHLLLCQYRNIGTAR
How it was run: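 System: HEK293 cells with M4 receptor and GIRK channels | Incubation: Cells overnight at 37 °C, BTC-AM loading 1 h, reads 2 min total | Technique: Kinetic BTC-AM fluorescence sampled at 1 Hz, 10 s pre-addition baseline | Measure: Post-addition slope, 15–24 s, of baseline-normalized fluorescence | Control set: Carbachol positive, DMSO negative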

[8] = inhibitors of larval lipid processing in zebrafish, primary screen, whole organism, PED6 fluorescence, gall bladder and intestine (AID 686;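 active means a full or partial loss of lipid-probe fluorescence in the fish gall bladder, intestine or both, judged by eye; inactive means no fluorescence loss, or compound toxic to the fish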;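 further: larvae 5 to 7 days old with five fish per well; signal comes from phospholipase A2 cleavage of quenched PED6 carried via bile; overnight exposure to compound and PED6 before scoring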); settings: Zebrafish larvae PED6 lipid processing, fluorescence scoring; screened at 20 µM (by protocol)
How it was run: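 Test system – live zebrafish larvae aged 5-7 days, whole organism · Buffer or medium – E3 fish medium · Reagent – quenched phospholipase substrate PED6, 100 nM final, ingested by larvae · Doses – 20 µM single dose · Incubation – overnight compound and PED6 incubation · Technique – visual fluorescence microscopy scoring of gall bladder, gut · Read-out basis – visual per-well fluorescence inhibition score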

[9] = loss of swimming-algae plug formation – whole organism, Chlamydomonas reinhardtii, WT vs cilia-less mutant, absorbance, 96-well, primary screen (AID 463189;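 active means inhibition at or above 50% relative to wild type and mutant plate controls; inactive means inhibition below 50%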;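 further: 0% = wild type cc124 cells in DMSO and 100% = ciliumless bld1 mutant cells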); settings: Chlamydomonas reinhardtii gravitaxis, OD600 absorbance, 2 days; at 10 µM; stronger effect = higher value
[10] = measured here: cell density z-score
[11] = measured here: nuclear c-Myc green intensity z-score
[12] = measured here: nuclear pErk red intensity z-score, stronger effect = higher value

Compound	cell count [1]	inhibition [1]	inhibition [2]	nuclei count [2]	z-score [3, 10]	z-score [3, 11]	z-score [3, 12]	inhibition [4]	fluorescence slope [5]	NADPH fluorescence slope [6]	fluorescence slope [7]	outcome [8]	inhibition [9]
CCOC(=O)NC(Nc1cc(C)on1)(C(F)(F)F)C(F)(F)F	705	-7.9% (inactive)	-70% (inactive)	169%	-0.319	1.98	0.812	-11.4% (inactive)	-0.465 (inactive)	-3.9e-05 (inactive)	0.00511 (inactive)	inactive	-3.89% (inactive)
COc1ccc(/C(O)=C2\C(=O)C(=O)N(Cc3ccco3)C2c2cc(OC)ccc2OC)cc1 (stereo not given)	613	-13.1% (inactive)	-6% (inactive)	161%	0.378	-0.392	-0.39	5.42% (inactive)	-0.452 (inactive)	-1.6e-05 (inactive)	0.00573 (inactive)	inactive	-2.62% (inactive)
CC1(C)Cc2c(C#N)c(SCc3nc4ccccc4[nH]3)nc(N3CCOCC3)c2CO1	464	-6.9% (inactive)	-111% (inactive)	99.1%	-1.63	0.58	-0.0845	3.97% (inactive)	-0.39 (inactive)	1.4e-05 (inactive)	0.00539 (inactive)	inactive	-18.5% (inactive)
CCNc1sc(C(=O)c2cccs2)c(N)c1C#N	583	0.3% (inactive)	-26.4% (inactive)	114%	0.394	-0.752	0.076	10.9% (inactive)	-0.442 (inactive)	-4.6e-05 (inactive)	0.00473 (inactive)	inactive	24.6% (inactive)
O=S(=O)(/C=C/c1ccccc1)Nc1ccc2c(c1)OCO2	371	-6.3% (inactive)	-96.3% (inactive)	154%	0.539	-2	0.714	-2.59% (inactive)	-0.476 (inactive)	-9.8e-05 (inactive)	0.00384 (inactive)	inactive	4.72% (inactive)
c1ccc2c(N3CCCCC3)nc(N3CCCCC3)nc2c1	497	-2.8% (inactive)	20.7% (inactive)	159%	-1.53	0.598	1.04	1.9e-07% (inactive)	-0.388 (inactive)	-3.5e-05 (inactive)	0.00468 (inactive)	inactive	4.68% (inactive)
COC(=O)c1cc(Br)c(=O)n(-c2cc(C)on2)c1	650	-3.9% (inactive)	23.3% (inactive)	115%	-0.164	-1.68	0.836	-2.91% (inactive)	-0.438 (inactive)	-1.4e-05 (inactive)	0.00456 (inactive)	inactive	8.55% (inactive)
CCC(=O)Nc1ccc(-c2nnc(-c3ccccc3)o2)cc1	647	1.6% (inactive)	18.6% (inactive)	89.6%	1.36	-0.514	1.06	1.63% (inactive)	-0.444 (inactive)	-8.1e-05 (inactive)	0.00653 (inactive)	inactive	30.3% (inactive)
CN1C(=O)C2(c3ccccc31)C1CCCC=C1C(C#N)=C(N)C2(C#N)C#N (stereo not given)	391	-7% (inactive)	-160% (inactive)	143%	-0.865	0.905	-0.897	29.4% (inactive)	-0.472 (inactive)	-1.9e-05 (inactive)	0.00434 (inactive)	inactive	4.14% (inactive)
CC1(C(=O)CSc2n[nH]c(-c3ccccc3Cl)n2)CCC(=O)O1 (stereo not given)	640	-3.4% (inactive)	-44.5% (inactive)	144%	1.47	-0.819	-0.432	-2.47% (inactive)	-0.482 (inactive)	-7.8e-05 (inactive)	0.0054 (inactive)	inactive	3.93% (inactive)
O=c1[nH]cnc2c1cnn2Cc1ccccc1	509	-2.1% (inactive)	-58.3% (inactive)	145%	0.233	-0.586	0.288	-3.97% (inactive)	-0.354 (inactive)	-5.1e-05 (inactive)	0.00657 (inactive)	inactive	-9.15% (inactive)
O=C(O)CCCC(=O)N1CCN(C(c2ccccc2)c2ccccc2)CC1	593	2% (inactive)	16.4% (inactive)	93.4%	0.508	0.369	-2.19	-9.53% (inactive)	-0.501 (inactive)	-2.2e-05 (inactive)	0.00548 (inactive)	inactive	-16% (inactive)
Cc1ccccc1N1C(=O)CC(Sc2nnc(-c3ccccc3)o2)C1=O (stereo not given)	482	-2.4% (inactive)	-29.2% (inactive)	177%	-0.982	-1.28	2.47	5.95% (inactive)	-0.383 (inactive)	-3.3e-05 (inactive)	0.00539 (inactive)	inactive	57.7% (active)
C=CCN(C(=O)CCC(=O)O)C1CC(=O)N(c2ccc(OC)cc2)C1=O (stereo not given)	549	0.4% (inactive)	17.4% (inactive)	97.5%	1.91	0.0386	-1.01	14.7% (inactive)	-0.482 (inactive)	-3.4e-05 (inactive)	0.005 (inactive)	inactive	-19.1% (inactive)
Cc1nc(=O)c(-c2ccccc2)c(C)n1-c1ccc(S(N)(=O)=O)cc1	568	-4.9% (inactive)	-74.8% (inactive)	154%	0.3	0.245	1.29	7.93% (inactive)	-0.406 (inactive)	-4.5e-05 (inactive)	0.00537 (inactive)	inactive	-8.67% (inactive)
C=CCN1C(=O)CC(C(=O)NC)SC1=Nc1ccc(C(=O)OCC)cc1 (stereo not given)	634	12.2% (inactive)	-19.2% (inactive)	105%	-0.632	0.636	-0.397	-2.09% (inactive)	-0.407 (inactive)	-5.9e-05 (inactive)	0.00387 (inactive)	inactive	6.38% (inactive)
Cc1cc(C)n(-c2ncnc3sc(C)c(C)c23)n1	577	-0.8% (inactive)	-64.7% (inactive)	157%	0.455	0.0261	1.38	19.8% (inactive)	-0.293 (inactive)	-3.5e-05 (inactive)	0.00669 (inactive)	inactive	-1.64% (inactive)
Cc1ccc(OCC(O)CNS(=O)(=O)c2ccccc2C(=O)O)cc1 (stereo not given)	625	-11.3% (inactive)	-18.3% (inactive)	152%	0.248	0.991	-0.853	21.4% (inactive)	-0.412 (inactive)	-2.6e-05 (inactive)	0.00639 (inactive)	inactive	-7.23% (inactive)
N#Cc1nc(-c2cccs2)oc1NCc1ccccc1Cl	657	3.4% (inactive)	-84% (inactive)	107%	-2.24	1.03	1.6	1.63% (inactive)	-0.513 (inactive)	-3.2e-05 (inactive)	0.00761 (inactive)	inactive	-1.01% (inactive)
CCOc1cccc(N2C(=O)CC(N(CCc3ccc(OC)c(OC)c3)C(=O)CC)C2=O)c1 (stereo not given)	586	-0.6% (inactive)	2.4% (inactive)	120%	-0.772	0.365	-1.41	-7.67% (inactive)	-0.453 (inactive)	-1.2e-05 (inactive)	0.00547 (inactive)	inactive	-0.122% (inactive)
